From the EternaBench riboswitch data

Columns and labels:
[1] = tested on: MS2 coat protein; assay: apparent Kd, MS2 coat protein; higher = weaker binding; RNA-MaP array; theophylline 2 mM where present
In short: (§1)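 Green signal from SNAP-549-labelled MS2 coat protein was normalised to red-channel RNA signal and to the median Fmax of control clusters. The protein was titrated from 0.7 or 1.5 nM, doubling to 3 µM, without and then with constant ligand, over designs transcribed by stalled E. coli RNA polymerase on Illumina sequencing-chip clusters, in 100 mM Tris-HCl pH 7.5, 80 mM KCl, 4 mM MgCl2, BSA, DTT, yeast tRNA and Tween-20. The apparent Kd is the median of filtered per-cluster binding-curve fits.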

[2] = tested on: MS2 coat protein; assay: apparent Kd, MS2 coat protein; higher = weaker binding; RNA-MaP array; tryptophan 2.4 mM where present
In short: as §1

[3] = designed as: OFF switch for theophylline, no ligand
[4] = ligand present: theophylline, designed as: OFF switch for theophylline
[5] = designed as: ON switch for theophylline, no ligand
[6] = ligand present: theophylline, designed as: ON switch for theophylline
[7] = designed as: OFF switch for tryptophan, no ligand
[8] = ligand present: tryptophan, designed as: OFF switch for tryptophan
[9] = designed as: ON switch for tryptophan, no ligand
[10] = ligand present: tryptophan, designed as: ON switch for tryptophan

AAAUAAAUAACUGAUACCAGUGUACUGACAUGAGGAUCACCCAUGUUGGGUUUGGUUGUACACCCUUGGCAGCAGAAAUAUAAAA
apparent Kd [1, 3]: 15.9 nM
apparent Kd [1, 4]: 29.8 nM

AACAUGGGAUUAAAAUAAAUAAUAACUGAUACCAGACUAUAUAAUGUCCCUUGGCAGCAGAUACAUGAGGAUCACCCAUGUAUUA
apparent Kd [1, 3]: 12.9 nM
apparent Kd [1, 4]: 23.8 nM

AACCGAGGCUAUCCUCUAAGACUAUGUGAUACCAGAAUAAUUUUAUUCCCUUGGCAGCAUGACAUGAGGAUCACCCAUGUCUCUU
apparent Kd [1, 5]: 27.8 nM
apparent Kd [1, 6]: 32.3 nM

AACUAAUCACAUGAGGAUCACCCAUGUGAUACCAGCUAAUCCCAAAGCCCUUGGCAGCACCUUUGGGUCCCGGUGUGUUUGAACA
apparent Kd [1, 3]: 9.6 nM
apparent Kd [1, 4]: 21.9 nM

AAUAACAUGAGGAUCACCCAUGUAAAAGAUACCAGAGUGAUGAUCCUCCCUUGGCAGCUUAAUAACGCUAUCGGAAACGAUAGCG
apparent Kd [1, 5]: 69.2 nM
apparent Kd [1, 6]: 105 nM

AAUAACAUGAGGAUCACCCAUGUAAAAGAUACCAGAUGCAUGAUGAUCCCUUGGCAGCUUAACGCUGAUUGGAAACAAUCAGCGA
apparent Kd [1, 5]: 39 nM
apparent Kd [1, 6]: 37.6 nM

AAUGCUGCCAAGGAUUCCUCAUGAGCAGAUACCAGCUAGGAAACUAGCCCUUGGCAGCUGCAACAUGAGGAUCACCCAUGUAAUA
apparent Kd [1, 3]: 38.5 nM
apparent Kd [1, 4]: 26.3 nM

ACAACAUGAGGCGAUACCAGAGGCAACAUGAGGAUCACCCAUGUUCACCCAUGUGAUCACCUCCCUUGGCAGCGCACAUGAGGAU
apparent Kd [1, 5]: 12.4 nM
apparent Kd [1, 6]: 30 nM

ACAUGAGGAUCACCCAUGUAGUGGCACGAUACCAGCUGAUCCCGUGGCCCUUGGCAGCGUCCGGUGUGGUCUGCCGGGAUGGAGC
apparent Kd [1, 5]: 23.7 nM
apparent Kd [1, 6]: 28.4 nM

ACAUGAGGAUCACCCAUGUGCAGAACGGAUACCAGCGUCCUGGUACGCCCUUGGCAGCCGGACAUGAGGAUCACCCAUGUGUGGA
apparent Kd [1, 3]: 93.1 nM
apparent Kd [1, 4]: 406 nM

ACCCAUAAUUGGGCGGGUGGAUUGAGUGAUACCAGUCGUAUACAUGACCCUUGGCAGCACCGACAUGAGGAUCACCCAUGUGCCA
apparent Kd [1, 5]: 39.7 nM
apparent Kd [1, 6]: 99.8 nM

ACGAACGAUAGCGAUACCAGACGUACAUGAGGAUCACCCAUGUUUUGGGUAAGGUUAAUAGUCCCUUGGCAGCGCUUUAAGUUCG
apparent Kd [1, 3]: 59.6 nM
apparent Kd [1, 4]: 469 nM

ACGAUACGACAUGAGGAUCACCCAUGUGAUACCAGCGUGGAAACACGCCCUUGGCAGCACAAAUACUCCAGAAACGUAUCGAAAA
apparent Kd [1, 3]: 239 nM
apparent Kd [1, 4]: 389 nM

ACGUCAUGGAGAACGUGACGACUUAUCGAUACCAGCGAUUGAGAGCGCCCUUGGCAGCGAACAUGAGGAUCACCCAUGUCAAGGG
apparent Kd [1, 5]: 29.7 nM
apparent Kd [1, 6]: 42.1 nM

AGACAUGAGGAUCACCCAUGUAGUACGGAUACCAGAUCCAGAUGCGUCCCUUGGCAGCUGUGGUACAGCGUUACAUCGCUCGUAG
apparent Kd [1, 3]: 17.6 nM
apparent Kd [1, 4]: 17.6 nM

AGACAUGAGGAUCACCCAUGUAGUAUGGAUACCAGAUCCAGAUUUAUCCCUUGGCAGCUGUGGUACAGCGUUGCAACGCUCCUAG
apparent Kd [1, 3]: 29.3 nM
apparent Kd [1, 4]: 28.9 nM

AGAUAACAUGGUUUAAUAAGUUAAACUGAUACCAGUGUAUAUAAUCACCCUUGGCAGCAGCAACAUGAGGAUCACCCAUGUAAUA
apparent Kd [1, 5]: 17.2 nM
apparent Kd [1, 6]: 21.9 nM

CACAUUUUUAGAAGGGCGGUUUCACUCCUGCGAGGACCGGUACGGCCGCCACUCGACAUGAGGAUCACCCAUGUGGAGAAGUUAG
apparent Kd [2, 7]: 20.5 nM
apparent Kd [2, 8]: 110 nM

CAUGGCUGUGCGGCCGCCACUGGCUCAUCCUGCAUUACAUGAGGAUCACCCAUGUUGCGGCCUCCCAGGACCGGGCAUAGCCUGA
apparent Kd [2, 9]: 300 nM
apparent Kd [2, 10]: 139 nM

CAUGUGAAAAUAAGAAGAAGAAGAAUAAAUCGAGGACCGGUACGGCCGCCACUCGUCGAAUCACAUGAGGAUCACCCAUGUAGCC
apparent Kd [2, 7]: 65.1 nM
apparent Kd [2, 8]: 50.9 nM

CCAUCUACAUCGGCCGCCACUGAACCAAGGAGACAUGAGGAUCACCCAUGUAUGGGAAACCAUCAUAGGACCGGGAUGAUCUACC
apparent Kd [2, 9]: 113 nM
apparent Kd [2, 10]: 122 nM

CCGGCCAAUUAGAAAUUAAUUGGCCGGAAACGAGGACCGGUACGGCCGCCACUCGUGGCGGGAGAAACAUGAGGAUCACCCAUGU
apparent Kd [2, 7]: 40 nM
apparent Kd [2, 8]: 26 nM

CGUAUUGGAAACAGUACGAGUGAUCCGGUCCGAGGACCGGUACGGCCGCCACUCGAAAUUAAUAAACAUGAGGAUCACCCAUGUA
apparent Kd [2, 7]: 17.8 nM
apparent Kd [2, 8]: 26.8 nM

CUAGACUGUGCGGCCGCCACUGGCUCAUCCUGCAUUACAUGAGGAUCACCCAUGUUGCGGCCUCCCAGGACCGGGCAUAGUCUGC
apparent Kd [2, 9]: 329 nM
apparent Kd [2, 10]: 105 nM

CUCAUCCACGCGGCCGCCACUAUAUUGUGGUGUGAAUGUGACGUAUUACAUGAGGAUCACCCAUGUAGGACCGGGCGUGGAUGAG
apparent Kd [2, 7]: 75.4 nM
apparent Kd [2, 8]: 168 nM

GAUUUAACAAAAGUUAGAUCAGUGGGUGAACGAGGACCGGUACGGCCGCCACUCGGACAUGAGGAUCACCCAUGUCCAUGUGAAA
apparent Kd [2, 7]: 17.8 nM
apparent Kd [2, 8]: 43.1 nM

GCUACAUGAGGAUCACCCAUGUAUGCGAGCCGAGGACCGGUACGGCCGCCACUCGCUUAACAUGAGGAUCACCCAUGUUGCUCGG
apparent Kd [2, 9]: 40.9 nM
apparent Kd [2, 10]: 43.6 nM

GCUAGGUCUACGGCCGCCACUAGACAUGGGUAAGACAUGAGGAUCACCCAUGUACUACGAGUGCAUAGGACCGGGUAGACCUAGC
apparent Kd [2, 9]: 326 nM
apparent Kd [2, 10]: 53.5 nM

GGAGUAGGAAACUAUUCCAAUCCUCGUGAACGAGGACCGGUACGGCCGCCACUCGAUAAAUAAAUACAUGAGGAUCACCCAUGUA
apparent Kd [2, 7]: 24.4 nM
apparent Kd [2, 8]: 50.2 nM

GGAGUAGGAAACUAUUCCAAUCCUCGUGAACGAGGACCGGUACGGCCGCCACUCGAUAAAUAAAUACAUGAGGAUCACCCAUGUU
apparent Kd [2, 7]: 68.8 nM
apparent Kd [2, 8]: 118 nM

GGCACAUAGUCGGCCGCCACUAGAAUAAGAUGGAAUAACAUGAGGAUCACCCAUGUAAAAGGGACUAGGACCGGGACUAUGUGCC
apparent Kd [2, 7]: 13.7 nM
apparent Kd [2, 8]: 11.9 nM

GGCACAUAGUCGGCCGCCACUAGUGGGAAAUGGGAGAACAUGAGGAUCACCCAUGUAGCGUAGCCUAGGACCGGGACUAUGUGCC
apparent Kd [2, 7]: 160 nM
apparent Kd [2, 8]: 156 nM

GGGACAUGAGGAUCACCCAUGUACCGGUCCCGAGGACCGGUACGGCCGCCACUCGAUGACCUCAUAGUCUGCCUGAGCAGCAGAC
apparent Kd [2, 9]: 41.3 nM
apparent Kd [2, 10]: 119 nM

GGUAACUCUACGGCCGCCACUGAACAUGAGGAUCACCCAUGUAAUGUUCAGAUUUUUUUUUUUUACAGGACCGGGUAGUGUUACC
apparent Kd [2, 9]: 178 nM
apparent Kd [2, 10]: 118 nM

GGUAUGUAUUCGGAAACGAAUGCAUACCAACGAGGACCGGUACGGCCGCCACUCGGGCCGUGAUCACAUGAGGAUCACCCAUGUA
apparent Kd [2, 7]: 40.2 nM
apparent Kd [2, 8]: 92.7 nM

GGUGUAAUUGACUCUUUGUUUUAUUUGUAACGAGGACCGGUACGGCCGCCACUCGAUAUUCACAUGAGGAUCACCCAUGUUAGCU
apparent Kd [2, 7]: 20.1 nM
apparent Kd [2, 8]: 20.4 nM

GGUUACUCUACGGCCGCCACUGAAAAGUAAAUAUUAAUGUACAUGACAUGAGGAUCACCCAUGUACAGGACCGGGUAGUGUAACC
apparent Kd [2, 9]: 84.2 nM
apparent Kd [2, 10]: 21.5 nM

GGUUACUCUACGGCCGCCACUGUAAAGUAAAGAUACCUGUACAUGACAUGAGGAUCACCCAUGUACAGGACCGGGUAGUGUAACC
apparent Kd [2, 9]: 545 nM
apparent Kd [2, 10]: 232 nM

GUGCCGCAUUCACAUGAGGAUCACCCAUGUCGAGGACCGGUACGGCCGCCACUCGACGUGCUUACAGGUCCUUUAAGGCCCAAUA
apparent Kd [2, 7]: 92.8 nM
apparent Kd [2, 8]: 43.8 nM

GUGUACAUGAGGAUCACCCAUGUCGAGUUACGAGGACCGGUACGGCCGCCACUCGGCGGCUCGACACGGAUAGCGAUGCGUUGCU
apparent Kd [2, 7]: 43.6 nM
apparent Kd [2, 8]: 110 nM

GUUGGACUUUCGGCCGCCACUGAGAGAGUCAUGUGAACAUGAGGAUCACCCAUGUAAUAUAUAUACAGGACCGGGAGGGUUGUAA
apparent Kd [2, 7]: 13.3 nM
apparent Kd [2, 8]: 9.9 nM

UAAACUACACAUGAGGAUCACCCAUGUGGCCGAGGACCGGUACGGCCGCCACUCGUGUGUUAAUAAAAGAACUGCAAGGUUCUUC
apparent Kd [2, 9]: 174 nM
apparent Kd [2, 10]: 73.1 nM

UAGUUGUAGUCGGCCGCCACUGUGAGCAUGGUUAACAUGAGGAUCACCCAUGUCCCGUACUAUAACAGGACCGGGACGUAGUUGC
apparent Kd [2, 9]: 48.1 nM
apparent Kd [2, 10]: 22.9 nM

UAUCGUCAGACGGCCGCCACUAGUACAUGAGGAUCACCCAUGUAGGUCCUAGAUUCCUCAUGAUCUAGGACCGGGUCUGACGAAU
apparent Kd [2, 7]: 39 nM
apparent Kd [2, 8]: 23 nM

UCGUGCAGAGCGGCCGCCACUGUAUUGCGUGCGGAUGACGGAACAUGAGGAUCACCCAUGUUGUUUAGGACCGGGCUUGCCACCA
apparent Kd [2, 7]: 12.7 nM
apparent Kd [2, 8]: 13.9 nM

UGUCAGCGAAAGUUGACAUGUUGAACCGGUCGAGGACCGGUACGGCCGCCACUCGAUCUCUCGUACAUGAGGAUCACCCAUGUCG
apparent Kd [2, 9]: 11.5 nM
apparent Kd [2, 10]: 10.7 nM

UGUGUAAUUGUCUGGUAGAUUUAUUUUUUUCGAGGACCGGUACGGCCGCCACUCGUUAUUUACAUGAGGAUCACCCAUGUUAGCU
apparent Kd [2, 7]: 12.9 nM
apparent Kd [2, 8]: 12.9 nM

UUACACAUCUCGGCCGCCACUGGCUUCAAAAUAAUGUGUACAUGAGGAUCACCCAUGUCCGAGCUCAGGACCGGGAGCAAAGAAG
apparent Kd [2, 9]: 26.7 nM
apparent Kd [2, 10]: 27.1 nM

UUAUAAGUACCGGUCCUCAGAUCCUCAUGACGAGGACCGGUACGGCCGCCACUCGAAACAUGAGGAUCACCCAUGUAAUAACACU
apparent Kd [2, 7]: 23.1 nM
apparent Kd [2, 8]: 19.9 nM

UUAUAAGUACCGGUCCUCAGAUCCUCAUGACGAGGACCGGUACGGCCGCCACUCGAAACAUGAGGAUCACCCAUGUAAUAAUAAC
apparent Kd [2, 7]: 37.2 nM
apparent Kd [2, 8]: 18.2 nM

UUCGUUGGCGAUCUGGGUUUACCAGAUCGGCGAGGACCGGUACGGCCGCCACUCGUGUUUUCUUUACAUGAGGAUCACCCAUGUU
apparent Kd [2, 9]: 19.2 nM
apparent Kd [2, 10]: 15.2 nM

UUCUUUAAGUCGGCCGCCACUGAAACAUGAGGAUCACCCAUGUAAAUUUGGGAGUAGUUAUAUUACAGGACCGGGACUAUAGUAA
apparent Kd [2, 7]: 41.5 nM
apparent Kd [2, 8]: 83 nM
